PubChem BioAssay AID1325 (NMMLSC, 2008)
About 200 (0.11%) of roughly 190,000 compounds were called active. The sample holds actives, similar compounds and a random draw of the others, so the mix is not that of the screen.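 How the source made its calls: active means inhibition above 80%; inactive means the rest.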

target: Broad substrate specificity ATP-binding cassette transporter ABCG2 (Homo sapiens) (UniProt Q9UNQ0); assay: ABCG2 efflux pump inhibitors, primary screen, multiplex with ABCB1, IgMXP3 cells, flow cytometry (AID 1325); conditions: JC-1 efflux, at 6.6 µM, stronger effect = higher value
Outline: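 System: two drug-resistant human cell lines, ABCG2 and ABCB1; controls: nicardipine high and DMSO low controls; times: 10 min exposure at 25 °C with rotation, no wash; detection: flow cytometry of retained JC-1 fluorescence; read-out basis: percent efflux inhibition, scaled nicardipine 100% to DMSO 0%; doses: one concentration, 6.6 µM final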

Chain of Broad substrate specificity ATP-binding cassette transporter ABCG2 (Homo sapiens) (Q9UNQ0 whole entry, looked up): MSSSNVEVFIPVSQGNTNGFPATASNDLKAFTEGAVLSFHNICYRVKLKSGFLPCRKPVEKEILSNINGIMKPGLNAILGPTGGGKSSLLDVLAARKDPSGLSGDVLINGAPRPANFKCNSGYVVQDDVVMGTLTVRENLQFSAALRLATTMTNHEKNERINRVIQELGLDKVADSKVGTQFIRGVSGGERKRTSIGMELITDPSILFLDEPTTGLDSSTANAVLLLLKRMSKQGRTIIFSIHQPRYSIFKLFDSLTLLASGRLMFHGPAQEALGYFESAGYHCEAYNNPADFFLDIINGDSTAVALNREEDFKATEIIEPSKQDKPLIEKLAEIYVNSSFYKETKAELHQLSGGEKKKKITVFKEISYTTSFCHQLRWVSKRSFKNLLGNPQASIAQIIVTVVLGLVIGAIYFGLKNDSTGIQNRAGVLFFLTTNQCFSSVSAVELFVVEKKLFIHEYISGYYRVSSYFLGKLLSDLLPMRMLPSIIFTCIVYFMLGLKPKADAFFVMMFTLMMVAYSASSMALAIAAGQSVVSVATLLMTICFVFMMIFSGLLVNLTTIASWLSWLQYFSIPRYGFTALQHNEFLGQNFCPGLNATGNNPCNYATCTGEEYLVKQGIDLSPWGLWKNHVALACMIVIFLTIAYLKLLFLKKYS

inhibition, active:
C/C(=N\Nc1ncc(Cl)cc1Cl)c1ccc(S(=O)(=O)NCc2ccco2)cc1 81.6%, CCOCC(=O)Nc1sc2c(c1C(=O)OCC)CCCC2 104%, O=C(Cc1c[nH]c2ccccc12)N/N=C/c1cccc(F)c1 88.7%, COc1ccc(-n2c(C)cc(C(=O)COC(=O)c3cc(OC)c(OC)cc3NC(=O)c3cccs3)c2C)cc1 91.7%

inhibition, inactive:
COCCNC(=O)CCCn1c(=O)c2ccccc2n(Cc2cccc([N+](=O)[O-])c2)c1=O 3.38%, O=C(c1cncc(Br)c1)N1CCN(c2ccc([N+](=O)[O-])cc2)CC1 34.2%, O=C(Cn1ncc(N2CCCC2)c(Br)c1=O)c1ccc(Cl)cc1 8.74%, COc1ccc(C)cc1NC(=O)Nc1ccccc1SC 13.2%, Cc1nn(CC(=O)Nc2ccc3c(c2)OCO3)c(C)c1[N+](=O)[O-] 11.5%, CC1(C)CC(=O)C2=C(C1)Nc1cc(C(=O)c3ccccc3)ccc1NC2c1ccccn1 (configuration not stated) 1.87%, C=CCNC(=O)/C=C/c1ccc(C(C)C)cc1 3.56%, CCCCn1c(=O)c(CCC(=O)OCC(=O)Nc2ccc(C)c(Cl)c2)nc2ccccc21 2.45%, CC(=O)Nc1sc2c(c1C(c1cccc(F)c1)N1CCN(CCO)CC1)CCCC2 (configuration not stated) -0.02%, COc1ccc(-n2c(C)cc(C(=O)CSc3nnc(-c4cccs4)o3)c2C)cc1 4.95%, O=S(=O)(Nc1ncccn1)c1ccc(NS(=O)(=O)c2cccc(Cl)c2Cl)cc1 0.94%, CN1CCCN(C(=O)C2CCCCC2)CC1 3.74%, COc1ccccc1NC(=O)c1c(Br)cnn1C 9.25%, S=c1[nH]nc(NCCc2ccccc2)s1 0.35%, CC(CNC(=O)c1ccc(N)cc1)NC(=O)c1ccc(N)cc1 (configuration not stated) -4.01%, CCOC(=O)c1sc(/N=C/C2=C(O)CC(C)(C)CC2=O)c(C(=O)OCC)c1C 3.82%, C/C(=C/C(=O)N1CCN(C)CC1)C(=O)O 4.35%, O=c1c(-c2ccccc2)coc2cc(O)ccc12 2.5%, CCN(C(=O)COC(=O)/C=C/c1nc2ccccc2s1)C1CCS(=O)(=O)C1 (configuration not stated) 1.28%, CCc1nnc(NC(=O)c2cccc(S(=O)(=O)N(C)c3ccc(OC)cc3)c2)s1 3.19%, COc1ccc(CC(=O)NCc2nnc(SCC(=O)Nc3nccs3)n2C)cc1 0.7%, Nn1c(SCC(=O)Nc2nccs2)nncc1=O 0.11%, Cc1c(Cc2ccccc2)c(=O)oc2cc(OCC(N)=O)ccc12 0.67%, CCc1ccc(NC(=O)c2ccc(Cn3cc([N+](=O)[O-])cn3)cc2)cc1 1.22%, CC(CNc1ccc([N+](=O)[O-])c2cccnc12)Nc1c([N+](=O)[O-])cc(C(F)(F)F)cc1[N+](=O)[O-] (configuration not stated) 23.1%, O=C(c1ccc(-c2ccccc2)cc1)C1CCCN(C(=O)c2cncs2)C1 (configuration not stated) 3.81%, CCC1=NN(C(=O)Cc2ccc([N+](=O)[O-])cc2)C(O)(c2ccc(Br)cc2)C1 (configuration not stated) 5.42%, CCOc1ccc(NC(=O)c2cc(C)nc3ccccc23)cc1 4.37%, CN(C)c1ccc2c(=O)[nH][nH]c(=O)c2c1 2.2%, CC(C)(C)n1nc2c(c1NC(=O)c1cc3ccccc3o1)CSC2 0.23%, C[N+]1(CC(O)COc2ccccc2)CCN(C(=O)c2ccc([N+](=O)[O-])cc2)CC1 (configuration not stated) 4.9%, CCNS(=O)(=O)c1ccc(NC(=O)c2cncc(Br)c2)cc1 19.8%, CC(C)CCN1C(=O)c2ccc(C(=O)Nc3cccc(S(N)(=O)=O)c3)cc2C1=O -4.62%, COc1ccccc1-c1nnc(NC(=O)c2ccc3ncsc3c2)o1 -4.46%, CCCCc1ccc(S(N)(=O)=O)cc1 3.23%, O=C(COC(=O)c1ccccc1)Nc1cccc(S(=O)(=O)N2CCOCC2)c1 8.84%, C#CCOCCOCCOCCNc1nc(N2CCN(C(=O)[C@H](Cc3ccc(O)cc3)n3cc(C(N)CC(C)C)nn3)CC2)nc(N2CCN(C(=O)[C@H](CCC(=O)O)n3cc(C(N)[C@H](C)CC)nn3)CC2)n1 (some centres not stated) -1.91%, CCOC(=O)c1c(NC(=O)c2ccc(Br)o2)sc2c1CCCC2 14.6%, COc1ccc(C2(CNC(=O)Cc3ccc(OC)c(OC)c3)CCCC2)cc1 2.77%, CCN1CCN(C(=O)CN(C)S(=O)(=O)c2ccc3ccccc3c2)CC1 0.1%, CC(=O)NC1C(Oc2ccc(C=O)cc2)OC(COC(C)=O)C(OC(C)=O)C1OC(C)=O (configuration not stated) 0.63%, COCCCNC(=O)CNC(=S)N(Cc1cc(OC)c(OC)c(OC)c1)C1CCCC1 -0.12%, O=C(CSc1ccc(-c2ccco2)nn1)NCc1ccc2c(c1)OCO2 0.73%, CN(C)c1ccc(C=C2C(=O)OC3(CCCC3)OC2=O)cc1 0.11%, Cc1ccc(NC(=O)C2(N3CCC3=O)CCCCC2)cc1 0.01%, COc1ccc(CNC(=O)CN(Cc2ccc(Cl)cc2)S(C)(=O)=O)cc1 3.97%, COc1ccc(CN2CCCC(C(=O)c3ccc(Cl)cc3)C2)cc1Cn1cncn1 (configuration not stated) 2.66%, COC(=O)Cc1csc(/N=C/c2c(O)n(-c3cccc(C(F)(F)F)c3)c(=O)c3ccccc23)n1 -1.85%, CCn1nc(C)c(/C=N/NC(=O)Cc2ccc(Cl)cc2)c1C 9.46%, Cc1cc(C)c2[nH]c(=O)c(CN(Cc3ccccc3)C(=S)NCCCN(C)C)cc2c1 54.5%, Cc1ccc(NC(=O)C(=O)NCc2ccc(/C=N/NC(=O)c3c(C)nc4cc(C)ccn34)o2)cc1 24.5%, COc1ccc(C(=O)Nc2ccc(-n3nncc3C(C)(C)C)cc2)cc1 1.71%, COc1ccc(CN(C)Cc2nc3cc(OC)c(OC)cc3c(=O)[nH]2)c(OC)c1 3.26%, Cc1ccc(SCCC(=O)NC(C(C)C)C(C)C)cc1 29.5%, Cc1c(C(=O)NCCCc2ccccc2)cccc1[N+](=O)[O-] 5.18%, Cc1c(Cl)cnc(NC(=O)COC(=O)c2ccc(S(=O)(=O)NCc3ccco3)cc2)c1Cl -0.23%, COc1cccc(OC)c1C(=O)Nc1ccc(Cc2ccncc2)cc1 1.46%, COc1cccc2cc(/C(C)=N/NC(=O)c3ccco3)oc12 6.63%, C/C(N)=C(/C#N)C(=O)COC(=O)C1CCN(C(=O)c2ccc(Cl)cc2)CC1 6.63%, C=CCC1(CC=C)CCCN1C(=O)CC1C(=O)NCCN1Cc1ccccc1OC (configuration not stated) 4.22%, CC(C)(C)C(=O)CN1C2=NCCN2c2ccccc21 2.76%, CC(CO)NCC12CC3CC(CC(C3)C1)C2 (configuration not stated) -2.66%, CCOc1ccc(-n2cnnn2)cc1S(=O)(=O)N1CCC(C)CC1C (configuration not stated) 0.53%, Cc1cccc(N2C(=O)SC(SC(=Nc3ccccc3)Nc3ccccc3)C2=O)c1 (configuration not stated) 0.89%, CCOC(=O)C1=C(CC)Nc2ccccc2N=C1N 0.61%, COc1ccc(Cl)cc1NC(=O)CNc1ccccc1F 28.9%, Cc1nnsc1C(=O)Nc1cccc(Cl)c1C 10.7%, COC(=O)c1ccc(CSc2nncn2N)cc1 -1.84%, Cc1nc(N)c(Br)c(C)c1Br 2.8%, CCO/N=C(/C)c1c(O)cc(-c2ccccc2)n(-c2ccccc2)c1=O 32.1%, COc1ccc(OCCNS(=O)(=O)Cc2ccccc2)cc1 2.18%, CCC1CCCCN1C(=S)Nc1ccc(SC(F)F)cc1 (configuration not stated) 0%, O=C(Cc1ccc(F)cc1)N/N=C/c1ccc2c(c1)OCO2 10.1%, Cc1ccc(N2C(=O)SC(N(CC(=O)O)c3ccc(C)cc3)C2=O)cc1 (configuration not stated) 1.16%, COc1ccc(C(=O)COC(=O)c2nn(C)c(=O)c3ccccc23)c(OC)c1 8.17%, O=C(O/N=C(/c1ccccc1)c1ccncc1)c1ccccc1[N+](=O)[O-] 4.1%, N#CC1(C#N)C(C(=O)C23CC4CC(CC(C4)C2)C3)C12CCOCC2 (configuration not stated) -1.02%, CCN(C(=O)CSc1nnc2ccccn12)C1CCS(=O)(=O)C1 (configuration not stated) 6.4%, CC(Sc1nc2cc(Cl)ccc2s1)C(=O)Nc1ccc2c(c1)OCO2 (configuration not stated) 0%, CC(C)CNC(=O)C(=O)NCc1ccccc1 7.35%, CCN(C(=O)Cc1nc(N)n[nH]1)C1(C(=O)Nc2ccccc2)CCCCC1 2.7%, COc1cccc(C2CC(c3ccccc3)=NN2S(=O)(=O)c2ccccc2)c1OC (configuration not stated) 5.72%, CCC(C(=O)OCC(=O)Nc1ccccc1-c1ccccc1)c1ccccc1 (configuration not stated) 3.04%, Cn1c(CCC(=O)OCC(=O)NCc2ccccc2Cl)nc(=O)c2ccccc21 1.08%, Cn1c(=O)c2c(nc(N/N=C/c3cccs3)n2Cc2ccc(Br)cc2)n(C)c1=O 8.74%, C/C(=N/O)c1ccc(N2C(=O)C3C4C=CC(C3C2=O)C2C3C(=O)N(c5ccc(/C(C)=N/O)cc5)C(=O)C3C42)cc1 (configuration not stated) -1.72%, CN(C)c1ccc(/C=N/Nc2cc(N3CCOCC3)nc(N3CCOCC3)n2)cc1 5.63%, COc1ccc(C)cc1NC(=S)Nc1ccccc1SC 0.21%
